The species entered for one data set is Homo sapiens. The data set is described as follows: Selectivity index, ratio of Ki for human 5-HT3 receptor to Ki for human 5-HT7 receptor. In outline: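 Selectivity index taken as Ki at the other 5-HT receptor subtype divided by Ki at 5-HT7R, each from [3H]LSD membrane binding run by the NIMH PDSP. Ki values are means of at least three experiments in triplicate.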

The nature of data set [1]: AUClast in ICR mouse at 5 mg/kg, iv by LC-MS/MS analysis. Type of data set: ADME, organism-based. Further details: dose 5 mg/kg, time 0 - last, route intravenous. The note with it: in vivo. The method in brief: (§1)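 Male ICR mice, 7~8 weeks, 30 ± 5 g; single dose 5 mg/kg IV (n = 5) or 50 mg/kg oral (n = 4). Plasma protein-precipitated with acetonitrile containing internal standard, then LC-MS/MS. Non-compartmental analysis; AUClast by trapezoidal rule. Mean ± SD.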

Data set [2] in a line: Clearance in ICR mouse at 5 mg/kg, iv by LC-MS/MS analysis. Type of data set: ADME, organism-based. The note with it: in vivo. In outline: as §1
Data set [3] in a line: Cmax in ICR mouse at 5 mg/kg, iv by LC-MS/MS analysis. The format is ADME, organism-based. Further details: dose 5 mg/kg, route intravenous. Conditions: in vivo. In outline: as §1
Data set [4] relates to Mus musculus. The data set is described as follows: Sleep promoting activity in C57B1/6J mouse assessed as decrease in total rapid eye movement sleep time at 30 mg/kg, ip measured over 8 hrs by electroencephalogram method. The format is functional. Further details: scale not given: the % may be the effect or the level left. The method in brief:
(§2)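 Adult male C57Bl/6J mice, 10 weeks old, with parietal EEG screw electrodes implanted under ketamine. EEG and EMG recorded for 8 h from 9 AM, starting one day before dosing as baseline. On test day, 30 mg/kg i.p. at the start of the light phase, with EEG/EMG recorded for 8 h and scored in 2-h bins. n = 6-9 per group; mean ± SEM versus vehicle.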

The nature of data set [5]: AUClast in ICR mouse at 50 mg/kg, po by LC-MS/MS analysis. Type of data set: ADME, organism-based. Further details: dose 50 mg/kg, route oral, time 0 - last. The note with it: in vivo. In outline: as §1
Data set [6] in a line: Tmax in ICR mouse at 50 mg/kg, po by LC-MS/MS analysis. The format is ADME, organism-based. Conditions: in vivo. The method in brief:
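Male ICR mice, 7~8 weeks, 30 ± 5 g, given a single oral dose of 50 mg/kg (n = 4). Carotid-artery blood was sampled at 0, 0.25, 0.5, 1, 2, 4, 6 and 8 h. Plasma was protein-precipitated with acetonitrile containing internal standard and quantified by LC-MS/MS on a C18 gradient. Parameters came from non-compartmental analysis and are reported as mean ± SD.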

The nature of data set [7]: Terminal half-life in ICR mouse at 50 mg/kg, po by LC-MS/MS analysis. Type of data set: ADME, organism-based. The note with it: in vivo, read-out: beta t1/2 (converted). In outline: as §1
Another data set deals with CYP2C19 (Homo sapiens, UniProt P33261). The data set is described as follows: Inhibition of CYP2C19 in human liver microsomes assessed as remaining activity at 10 uM using S-mephenytoin as substrate preincubated for 5 mins followed by addition of NADPH generating system measured after 15 mins by LC-MS analysis. Type of data set: ADME. Conditions: probe S-mephenytoin, read-out: Activity. In outline:
(§3)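 Human liver microsomes 0.25 mg/ml in 0.1 M phosphate, pH 7.4, with a probe cocktail: phenacetin 50 μM, diclofenac 10 μM, S-mephenytoin 100 μM, dextromethorphan 5 μM, midazolam 2.5 μM. Test compound at 10 μM versus 0 μM control. 5 min at 37 °C, then NADPH-generating system for 15 min. Acetonitrile quench; metabolites measured by LC/MS as % remaining activity.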
A general note: Liver microsomes are a subcellular fraction often used to study metabolism.

A short description of data set [8]: AUC (0 to infinity) in ICR mouse at 50 mg/kg, po by LC-MS/MS analysis. Type of data set: ADME, organism-based. Further details: dose 50 mg/kg, time infinity, route oral. The note with it: in vivo. In outline: as §1
Data set [9] in a line: Terminal half-life in ICR mouse at 5 mg/kg, iv by LC-MS/MS analysis. Type of data set: ADME, organism-based. Conditions: in vivo, read-out: beta t1/2 (converted). In outline:
as §1

For data set [10], the system named is Mus musculus. The data set is described as follows: Sleep promoting activity in C57B1/6J mouse assessed as decrease in total rapid eye movement sleep time at 30 mg/kg, ip measured over 4 hrs by electroencephalogram method. Type of data set: functional. Further details: scale not given: the % may be the effect or the level left. In outline:
as §2

Data set [11] has as its system Mus musculus. The data set is described as follows: Toxicity in ICR mouse assessed as mortality at 50 mg/kg, po. Type of data set: organism-based. The note with it: in vivo. The method in brief:
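Observed in male ICR mice (7~8 weeks, 30 ± 5 g; n = 4) during a pharmacokinetic study after a single oral dose. Mice were held at 23 ± 3° and about 55% ± 10% humidity with standard feed and tap water. Blood was drawn via carotid artery from 0.25 to 8 h after dosing.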

The nature of data set [12]: Tmax in ICR mouse at 5 mg/kg, iv by LC-MS/MS analysis. Type of data set: ADME, organism-based. The note with it: in vivo. The method in brief: as §1
A short description of data set [13]: MRT in ICR mouse at 5 mg/kg, iv by LC-MS/MS analysis. Type of data set: ADME, organism-based. The note with it: in vivo. In outline: as §1
A further data set has as its target T1, CYP1A2 (Homo sapiens, UniProt P05177).
T1 sequence (P05177 whole entry): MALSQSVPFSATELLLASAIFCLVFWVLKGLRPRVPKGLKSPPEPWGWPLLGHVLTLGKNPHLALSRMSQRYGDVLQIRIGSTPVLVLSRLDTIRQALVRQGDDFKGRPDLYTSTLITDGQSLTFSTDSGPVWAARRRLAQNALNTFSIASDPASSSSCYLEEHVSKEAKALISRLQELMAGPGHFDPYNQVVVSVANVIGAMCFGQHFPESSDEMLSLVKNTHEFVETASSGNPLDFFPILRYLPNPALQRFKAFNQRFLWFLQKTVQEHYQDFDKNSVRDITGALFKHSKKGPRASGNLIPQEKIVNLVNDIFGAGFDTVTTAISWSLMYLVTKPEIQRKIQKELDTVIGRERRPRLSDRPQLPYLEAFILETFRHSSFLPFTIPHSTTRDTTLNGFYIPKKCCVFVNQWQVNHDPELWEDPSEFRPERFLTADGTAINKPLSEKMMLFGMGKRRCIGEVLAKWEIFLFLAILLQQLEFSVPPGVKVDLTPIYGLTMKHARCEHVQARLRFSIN
The data set can be described thus: Inhibition of CYP1A2 in human liver microsomes assessed as remaining activity at 10 uM using phenacetin as substrate preincubated for 5 mins followed by addition of NADPH generating system measured after 15 mins by LC-MS analysis. The format is ADME. Conditions: probe phenacetin, read-out: Activity. The method in brief: as §3

Molecules are shown by their SMILES.

Sequence of CYP2C19 (P33261 whole entry): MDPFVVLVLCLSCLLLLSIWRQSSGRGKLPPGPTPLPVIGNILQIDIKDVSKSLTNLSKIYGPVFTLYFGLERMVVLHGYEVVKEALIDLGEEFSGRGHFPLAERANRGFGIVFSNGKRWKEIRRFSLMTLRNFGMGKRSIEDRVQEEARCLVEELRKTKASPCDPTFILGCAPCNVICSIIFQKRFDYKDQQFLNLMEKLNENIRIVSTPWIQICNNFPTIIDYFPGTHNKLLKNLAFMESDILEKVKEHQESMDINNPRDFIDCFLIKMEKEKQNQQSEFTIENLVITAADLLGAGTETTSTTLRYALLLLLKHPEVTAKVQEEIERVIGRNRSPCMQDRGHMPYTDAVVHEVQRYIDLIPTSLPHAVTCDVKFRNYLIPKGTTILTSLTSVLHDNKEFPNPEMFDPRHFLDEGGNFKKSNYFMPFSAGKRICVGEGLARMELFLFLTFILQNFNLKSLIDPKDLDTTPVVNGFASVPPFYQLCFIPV

As for `Cc1ccc(-c2noc3c2CCNCC3)cc1`, the Ratio Ki in the data set listed under Homo sapiens is 26.3.
Turning to `Clc1ccc(-c2n[nH]c3c2CCNCC3)cc1`, the AUC(0-t) in [1] was 4900 ng·h/mL; in [5], 53700 ng·h/mL. Besides, the clearance in data set [2] was 16 mL/min/kg. In data set [3], this molecule returned a Cmax of 2200 ng/mL. For the same molecule, the Activity in the data set on Mus musculus [4] was 36.7%; in the data set on Mus musculus [10], 69.4%; with Mus musculus [11] it was “Non-Toxic”. For the same molecule, the Tmax in [6] amounted to 1.37 h; in data set [12], 6.6 min. The half-life in data set [7] is 2.77 h; in data set [9], 1.78 h. Moreover, the values for the activity at 0.25 h, 10 µM at CYP2C19 and at CYP1A2 were more than 100% and 86%, respectively. The molecule also displayed an AUC(0-inf) in data set [8] of 64300 ng·h/mL. In [13], this molecule returned an MRT of 2.5 h.

As a reminder, the AUC(0-t) is the area under the concentration-time curve up to a stated or last time point. What is called clearance is the volume of plasma or blood freed of the substance per unit of time. By Cmax is commonly meant the highest concentration seen after dosing. In general, Tmax refers to the time at which the peak concentration occurs. For orientation: AUC(0-inf) means total exposure, with the tail of the curve extrapolated. The MRT is a mean duration of stay, worked out from the concentration-time curve.

For the origin of these results see ChEMBL document CHEMBL4196105, “Discovery of β-Arrestin Biased Ligands of 5-HT7R” (J Med Chem, 2018).
